Laboratory results from publication PMC3034256 (Chemistry & biology, 2011).

Columns and labels:
[1] = molecular target: T1, Lyp (Homo sapiens, UniProt Q9Y2R2); assay: PTP-catalyzed pNPP hydrolysis, Lyp; format: biochemical
T1 sequence (Q9Y2R2 1-807): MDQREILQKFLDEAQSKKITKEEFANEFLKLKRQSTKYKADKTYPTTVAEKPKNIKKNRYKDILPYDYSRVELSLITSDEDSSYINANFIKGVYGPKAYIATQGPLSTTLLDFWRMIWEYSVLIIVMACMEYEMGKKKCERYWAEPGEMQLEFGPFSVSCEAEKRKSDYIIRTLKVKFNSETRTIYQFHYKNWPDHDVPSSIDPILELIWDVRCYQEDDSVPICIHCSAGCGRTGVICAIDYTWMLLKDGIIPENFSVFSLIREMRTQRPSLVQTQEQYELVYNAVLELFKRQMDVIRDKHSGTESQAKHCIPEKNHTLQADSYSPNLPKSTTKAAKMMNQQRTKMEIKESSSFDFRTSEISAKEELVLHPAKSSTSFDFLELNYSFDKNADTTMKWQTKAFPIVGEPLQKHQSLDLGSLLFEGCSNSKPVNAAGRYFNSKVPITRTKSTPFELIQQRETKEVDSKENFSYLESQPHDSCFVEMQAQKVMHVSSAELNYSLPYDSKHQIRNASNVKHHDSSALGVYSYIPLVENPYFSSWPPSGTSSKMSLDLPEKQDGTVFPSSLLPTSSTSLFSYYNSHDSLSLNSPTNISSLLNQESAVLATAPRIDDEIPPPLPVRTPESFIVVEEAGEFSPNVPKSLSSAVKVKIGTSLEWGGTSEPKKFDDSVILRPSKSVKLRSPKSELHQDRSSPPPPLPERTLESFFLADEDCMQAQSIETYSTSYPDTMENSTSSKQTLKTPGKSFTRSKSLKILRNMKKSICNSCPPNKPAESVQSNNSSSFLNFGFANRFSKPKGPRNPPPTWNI
In short: (§1)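 pNPP hydrolysis was run at 25 °C in 50 mM 3,3-dimethylglutarate, pH 7.0, 1 mM EDTA, ionic strength 0.15 M (NaCl). pNPP was fixed at each enzyme's experimentally determined Km, and reactions were started with enzyme. They were quenched with NaOH and corrected with no-enzyme controls. p-Nitrophenol was read at 405 nm. IC50 was fitted from AI/A0 = IC50/(IC50+[I]).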

[2] = molecular target: T2, CD45 (Homo sapiens, UniProt P08575); assay: PTP-catalyzed pNPP hydrolysis, CD45; format: biochemical
T2 sequence (P08575 26-1306): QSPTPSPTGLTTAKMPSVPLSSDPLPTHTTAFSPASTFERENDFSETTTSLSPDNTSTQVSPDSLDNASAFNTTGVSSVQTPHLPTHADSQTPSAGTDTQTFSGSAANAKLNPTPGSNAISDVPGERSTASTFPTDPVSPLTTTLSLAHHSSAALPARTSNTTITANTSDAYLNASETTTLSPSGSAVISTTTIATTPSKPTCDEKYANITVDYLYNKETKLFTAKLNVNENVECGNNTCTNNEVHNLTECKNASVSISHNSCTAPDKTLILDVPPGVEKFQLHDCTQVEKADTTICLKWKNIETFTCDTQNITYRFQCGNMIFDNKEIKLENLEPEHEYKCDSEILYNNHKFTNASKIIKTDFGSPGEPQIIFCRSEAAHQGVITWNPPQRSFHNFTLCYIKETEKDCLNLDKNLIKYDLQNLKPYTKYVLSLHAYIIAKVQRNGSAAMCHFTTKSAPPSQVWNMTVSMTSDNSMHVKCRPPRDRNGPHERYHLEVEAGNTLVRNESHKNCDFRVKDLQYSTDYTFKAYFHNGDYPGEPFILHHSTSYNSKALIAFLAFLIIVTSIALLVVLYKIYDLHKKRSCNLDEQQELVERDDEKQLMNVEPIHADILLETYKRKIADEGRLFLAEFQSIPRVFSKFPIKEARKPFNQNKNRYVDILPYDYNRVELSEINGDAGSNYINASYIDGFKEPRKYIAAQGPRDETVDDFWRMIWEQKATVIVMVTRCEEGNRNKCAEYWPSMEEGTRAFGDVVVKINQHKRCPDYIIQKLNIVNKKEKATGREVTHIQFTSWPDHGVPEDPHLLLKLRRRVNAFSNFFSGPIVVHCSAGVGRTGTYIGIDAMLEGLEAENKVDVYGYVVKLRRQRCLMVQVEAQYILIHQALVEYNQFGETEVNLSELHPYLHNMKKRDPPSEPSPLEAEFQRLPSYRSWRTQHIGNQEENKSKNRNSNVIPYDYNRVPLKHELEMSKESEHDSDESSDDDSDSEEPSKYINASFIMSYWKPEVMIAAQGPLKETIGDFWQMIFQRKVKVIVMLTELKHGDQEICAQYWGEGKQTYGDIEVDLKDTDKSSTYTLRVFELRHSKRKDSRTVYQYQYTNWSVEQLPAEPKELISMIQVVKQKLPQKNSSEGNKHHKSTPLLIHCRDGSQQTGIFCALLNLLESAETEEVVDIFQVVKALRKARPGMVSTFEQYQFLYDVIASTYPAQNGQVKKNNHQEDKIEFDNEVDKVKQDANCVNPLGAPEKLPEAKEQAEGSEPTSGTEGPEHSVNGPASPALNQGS
In short: as §1

[3] = system: panel of PTPs; assay: Screen against a panel of PTPs at 10 µM; format: biochemical; details: 10 µM compound, pNPP, pH 7, 25 °C
[4] = system: Jurkat T cells; assay: TCR-mediated tyrosine phosphorylation in Jurkat T cells; format: cell-based; details: 2 h pretreatment (2 µM; TTN 2–4 µM), 10 µg/mL anti-CD3
[5] = system: SHP2/E76K-expressing hematopoietic progenitors; format: cell-based; details: 2 µM for 24 hours, GM-CSF 1 ng/mL, [3H] thymidine
In short: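 Transduced, EGFP-sorted bone marrow low-density mononuclear cells (empty vector, wild-type SHP2 or SHP2/E76K) were serum- and growth factor-starved for 6 h. They were then cultured in complete medium with GM-CSF 1 ng/mL, with DMSO or 2 µM test compound, for 24 h. Cells were pulsed with [3H]thymidine to measure proliferation. Two independent experiments, cultures in triplicate.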

[6] = system: transduced bone marrow LDMNCs (MIEG3, wild-type SHP2, SHP2/E76K); assay: Methylcellulose colony assay, GM-CSF-stimulated monocytic differentiation; format: cell-based; details: 2 µM, GM-CSF 1 ng/mL, 7 days, all cell types
In short: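 Transduced, EGFP-sorted bone marrow low-density mononuclear cells were plated at 8000 cells/mL in 0.9% methylcellulose medium (IMDM, 2 mM glutamine, 80 µM β-mercaptoethanol, 30% FBS) with GM-CSF 1 ng/mL, ± 2 µM test compound. Cultures were kept at 37 °C, 5% CO2 for 7 days. Total colonies and CFU-GM vs CFU-M morphology were scored by light microscopy; n=2.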

C=C/C(=C/C(=O)C[C@H](C)C[C@@H](C)CC[C@H](O)[C@H](C)C(=O)C[C@@H](O)[C@H](C)[C@@H](C)OC(=O)C[C@@H](O)C1=C(C)C(=O)OC1=O)CC [TTN, tautomycetin]
IC50 [1]: 20 ± 2 µM | IC50 [2]: > 50 µM | inhibition of the rest of the PTP panel (other than SHP2) [3]: < 30% | effect on TCR-mediated tyrosine phosphorylation [4]: efficiently attenuated | effect on proliferation of SHP2/E76K-expressing progenitors [5]: effectively reduced | effect on development of CFU-M [6]: reduced in all cells types
